Experimental data of several laboratories.
Target: Death-associated protein kinase 1 (DAPK1, Homo sapiens, UniProt P53355)

Nc1nc(Nc2ccc(S(N)(=O)=O)cc2)nn1C(=O)c1c(F)cccc1F has a remaining signal of 93.8% (cell-free assay; 0.5 µM).
For Cc1cc(NC(=O)c2cccc3cc(-c4cccc5[nH]nc(N)c45)ccc23)ccc1F, the activity vs control was 88% (enzyme activity; inhibitor; 0.1 µM).
The activity vs control of FC(F)(F)Oc1cccc(-c2cnc3ccc(-c4ccncc4)nn23)c1 is reported as 101% (enzyme activity; inhibitor; radiometric; 1 µM).
The remaining binding of O=C(Nc1cccnn1)N1CC(C/C=C/c2cncc(Oc3ccc(C(F)(F)F)cn3)n2)C1 is reported as 98% (cell-free assay; competition with immobilised ligand; 1 µM).
With CNC(=O)c1cc(Oc2ccc(NC(=O)Nc3ccc(Cl)c(C(F)(F)F)c3)cc2)ccn1 the inhibition was 16% (enzyme activity; inhibitor; 0.3 µM).
CC(C)(C)c1nc(-c2cccc(NS(=O)(=O)c3c(F)cccc3F)c2F)c(-c2ccnc(N)n2)s1 gave a remaining activity of 75% (enzyme activity; inhibitor; radiometric; 1 µM).
Oc1cccc(-c2nc(N3CCOCC3)c3oc4ncccc4c3n2)c1 gave a remaining activity of 30% (enzyme activity; inhibitor; 10 µM).
CCCCN(CCCC)C(=O)CN1C[C@@H](c2cc(OC)c3c(c2)OCO3)[C@H](C(=O)O)[C@H]1CC(C)(C)CCC gave a remaining binding of 82.8% (cell-free assay; competition with immobilised ligand; 1 µM).
C[S+]([O-])c1ccc(-c2nc(-c3ccncc3)c(-c3ccc(F)cc3)[nH]2)cc1 (centres unmarked) gave a remaining signal of 90.3% (cell-free assay; 0.5 µM).
O=C(Nc1cnc(Oc2ccc(F)cc2)nc1)N1CCc2ncccc2[C@@H]1c1ccc(F)cc1 gave a remaining binding of 78% (cell-free assay; competition with immobilised ligand; 1 µM).
With CCN(CC)CCNC(=O)c1c(C)[nH]c(/C=C2\C(=O)Nc3ccc(F)cc32)c1C the remaining signal was 66.9% (cell-free assay; 0.5 µM).
The inhibition of Cc1ccc(Nc2nccc(N(C)c3ccc4c(C)n(C)nc4c3)n2)cc1S(N)(=O)=O is reported as 16% (enzyme activity; inhibitor; 0.3 µM).
CS(=O)(=O)N1CCCC(NC(=O)[C@H](CCC2CCCCC2)NC(=O)c2ccc(CNc3ncnc4c3nnn4-c3ccccc3)cc2)C1 (some centres unmarked) gave a remaining binding of 92% (cell-free assay; competition with immobilised ligand; 0.1 µM).
For CN(C)C1CCN(CC#Cc2nn(C3CCCC3)c3nc(NCc4ccccc4)ncc23)C1 (centres unmarked), the inhibition was -2% (enzyme activity; inhibitor; FRET; 1 µM).
CCOC(=O)c1cc2cc(-c3cc(C(=O)NCc4ccc(C(=O)O)cc4)nn3C)ccc2[nH]1 gave a remaining binding of 84% (cell-free assay; competition with immobilised ligand; 0.1 µM).
Cc1sc(C(=O)NC2COC2)cc1-n1cc(NC(=O)Nc2c(F)cccc2Cl)cn1 gave a remaining activity of 104% (enzyme activity; inhibitor; 10 µM).
COc1cc(Nc2cnc(C#N)c(O[C@H](C)CN(C)C)n2)ncc1-c1cnn(C)c1 has a remaining activity of 95% (enzyme activity; inhibitor; radiometric; 1 µM).
The activity vs control of COc1cc(/C=C/C(=O)CC(=O)/C=C/c2ccc(O)c(OC)c2)ccc1O is reported as 93% (enzyme activity; inhibitor; 1 µM).
CS(=O)(=O)NCC[C@H](NC(=O)c1cncc2c1cnn2-c1ccc(F)cc1)c1ccnc(S(C)(=O)=O)c1 has a remaining binding of 100% (cell-free assay; competition with immobilised ligand; 1 µM).
With Cn1c(=O)n(-c2ccc(C(C)(C)C#N)cc2)c2c3cc(-c4cnc5ccccc5c4)ccc3ncc21 the remaining activity was 107% (enzyme activity; inhibitor; 10 µM).
For CN1CC(Oc2cnc(C#N)cc2-c2ccn3nc(NC(=O)C4CC4)cc3c2)C1, the inhibition was 1% (enzyme activity; inhibitor; 1 µM).
With CC(C)(O)[C@H]1CC[C@H](Nc2ccc3ncc(-c4cccc(C(F)(F)F)c4)n3n2)CC1 the remaining activity was 110% (enzyme activity; inhibitor; 1 µM).
With N#Cc1ccc(Nc2ccc3[nH]c(=O)[nH]c3c2)c(Cl)c1 the remaining binding was 100% (cell-free assay; competition with immobilised ligand; 1 µM).
For O=C1NC(=O)c2cc(Nc3ccc(F)cc3)c(Nc3ccc(F)cc3)cc21, the remaining signal was 81.3% (cell-free assay; 0.5 µM).
Cc1noc([C@H]2C[C@@H](c3ccc(C(F)(F)F)cc3)CN(C(=O)N3CCS(=O)(=O)C3)C2)n1 gave a remaining binding of 100% (cell-free assay; competition with immobilised ligand; 1 µM).
Cc1cnc(NC2CCOCC2)nc1-n1cnc(C(=O)NC(CN)c2cc(F)cc(Cl)c2)c1 (centres unmarked) gave a remaining activity of 96% (enzyme activity; inhibitor; radiometric; 1 µM).
